A selection: hits, their analogues and other compounds. The true share with any hit is near 3.3%.
PMI act hi M6P – human PMI activators, high substrate, primary screen, biochemical, fluorescence intensity, near-saturating mannose 6-phosphate. AID 1216, 2008. 190,000 compounds, 0.34% hits. coupled PMI enzyme assay, resazurin fluorescence, 20 min; hits give high values; 1 = untreated enzyme, 0 = substrate-free blank. Mannose-6-phosphate isomerase (Homo sapiens), P34949. activation factor at 20 µM;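 active = activation factor of 2 or more at 20 µM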
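Test system: human phosphomannose isomerase with PGI, G6PDH, diaphorase coupling enzymes / Doses: 20 µM compound, 1% DMSO / Times: enzyme reaction with compound 20 min at room temperature / Measured by: Diaphorase-driven resazurin-to-resorufin fluorescence, excitation 544, emission 590 nm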
KCC2 mod – KCC2 cotransporter modulators, thallium flux, primary screen, cell-based, HEK293 KCC2, FluoZin-2 fluorescence, MLSMR; KCC2 cells, thallium flux FluoZin-2 fluorescence; B-score of Tl+ flux slope (higher = more flux/activation; lower = inhibition) at 10 µM; Solute carrier family 12 member 5 (Homo sapiens), Q9H2X9; 190,000 compounds, 2.2% hits;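 active = thallium flux slope and its plate-corrected score both differing from the plate sample mean at a set confidence after two filtering rounds, in either direction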;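 also: slope of fluorescence scaled to starting intensity during 10 to 20 s after thallium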
Target sequence (Q9H2X9 whole entry, looked up): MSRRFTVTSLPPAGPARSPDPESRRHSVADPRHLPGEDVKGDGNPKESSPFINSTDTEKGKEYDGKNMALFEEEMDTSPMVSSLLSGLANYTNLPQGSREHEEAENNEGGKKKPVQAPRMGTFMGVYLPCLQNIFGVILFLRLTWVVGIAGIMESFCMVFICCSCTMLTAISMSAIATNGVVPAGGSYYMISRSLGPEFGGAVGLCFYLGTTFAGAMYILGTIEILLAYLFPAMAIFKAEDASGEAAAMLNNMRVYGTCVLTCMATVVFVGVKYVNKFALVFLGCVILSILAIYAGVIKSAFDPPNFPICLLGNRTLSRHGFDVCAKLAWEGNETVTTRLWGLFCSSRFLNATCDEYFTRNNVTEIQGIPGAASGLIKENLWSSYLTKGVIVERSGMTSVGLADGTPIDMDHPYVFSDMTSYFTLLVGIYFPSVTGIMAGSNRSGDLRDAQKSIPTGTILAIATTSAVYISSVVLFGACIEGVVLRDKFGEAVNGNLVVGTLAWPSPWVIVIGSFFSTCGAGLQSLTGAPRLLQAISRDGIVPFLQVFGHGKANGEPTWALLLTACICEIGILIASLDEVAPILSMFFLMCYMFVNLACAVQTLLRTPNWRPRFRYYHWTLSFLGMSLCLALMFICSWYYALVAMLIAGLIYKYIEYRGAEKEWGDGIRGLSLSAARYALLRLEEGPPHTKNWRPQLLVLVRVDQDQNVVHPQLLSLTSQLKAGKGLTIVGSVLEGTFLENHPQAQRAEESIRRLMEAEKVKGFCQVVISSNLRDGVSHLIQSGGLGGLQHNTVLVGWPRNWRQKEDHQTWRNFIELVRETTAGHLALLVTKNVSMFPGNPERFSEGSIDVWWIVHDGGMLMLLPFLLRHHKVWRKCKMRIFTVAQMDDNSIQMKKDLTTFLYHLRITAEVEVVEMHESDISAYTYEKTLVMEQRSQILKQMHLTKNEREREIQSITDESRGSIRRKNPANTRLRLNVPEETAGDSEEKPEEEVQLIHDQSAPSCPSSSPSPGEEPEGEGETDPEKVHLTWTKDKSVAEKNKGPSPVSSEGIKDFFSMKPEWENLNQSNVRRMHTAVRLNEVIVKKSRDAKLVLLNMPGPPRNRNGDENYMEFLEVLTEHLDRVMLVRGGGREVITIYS
PMI activator – activators of human PMI, primary screen, biochemical, fluorescence intensity, near-Km mannose 6-phosphate. Mannose-6-phosphate isomerase (Homo sapiens), P34949. purified human PMI, coupled resazurin fluorescence, 20 min; hits give high values; 1 = vehicle control, 0 substrate-free wells. activation factor at 20 µM. 190,000 compounds, 0.005% hits;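 active = activation factor of 2 or more at 20 µM, relative to plate controls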
ABCB1 inh – ABCB1 efflux pump inhibitors, primary screen, cell-based, multiplex, flow cytometry, ABCG2 counter-screen; inhibition, % at 6.6 µM; CCRF-Adr cells, JC-1 efflux; 190,000 compounds, 0.067% hits; AID 1326, 2008; in the data active = inhibition above about 40%;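 also: 0% = vehicle and 100% = reference inhibitor; higher value means more JC-1 retained so stronger ABCB1 efflux block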
ABCG2 block – ABCG2 efflux pump inhibitors, primary screen, multiplex with ABCB1, IgMXP3 cells, flow cytometry | 190,000 compounds, 0.1% hits | inhibition, % at 6.6 µM | Broad substrate specificity ATP-binding cassette transporter ABCG2 (Homo sapiens), Q9UNQ0 | JC-1 efflux;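 active = inhibition above 80%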;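 also: 0% = DMSO and 100% = nicardipine control wells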
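test system = two drug-resistant human cell lines, ABCG2 and ABCB1 | amount = 3 million cells/mL final, two lines in 1:1 ratio | reagent = JC-1 transporter substrate | doses = one concentration, 6.6 µM final | incubation = 10 min at 25 °C | signal = flow cytometric JC-1 green MFI at 530 nm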
ROMK primary – ROMK potassium channel modulators, primary screen, cell-based, thallium flux, MLSMR library. Tet-inducible ROMK, thallium flux fluorescence; actives lie on both sides. ATP-sensitive inward rectifier potassium channel 1 (Homo sapiens), P48048. 130,000 compounds, 2% hits. B-score at 10 µM;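 active = signal ratio slope over the read window, or its plate-corrected B-score, at least 3 SD from the plate mean, either direction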;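 also: B-score of the F/F0 ratio slope over 7 to 12 s after thallium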
KCC2 secondary – KCC2 modulators in sodium-free buffer, confirmation, cell-based, HEK293 KCC2, thallium flux, secondary assay. shares compounds with KCC2 mod. FluoZin2 fluorescence; hits give high values. normalised thallium flux (F/F0 slope) at 10 µM. 3,700 compounds, 15% hits. AID 1713, 2009;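 active = thallium flux slope above the same plate's solvent-only control mean plus 3 SD; inconclusive = the two replicate wells disagree; inactive = no significant difference from solvent-only control wells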
KCC2 bumet counter – thallium flux persisting under bumetanide in KCC2 cells, confirmation, counter-screen for KCC2 modulator project, cell-based, HEK293 KCC2, FluoZin2, secondary assay 3. shares compounds with KCC2 mod. HEK293-KCC2 + bumetanide/ouabain; hits give high values. normalized thallium flux at 10 µM. 3,700 compounds, 49% hits;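 active = thallium entry rate above the same plate's blocked-transporter control wells by more than 3 SD; inconclusive = the two repeat wells disagree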;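 also: raw slope of fluorescence over initial fluorescence between 10 and 20 s after thallium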
KCC2 sec2 – KCC2 modulators without ouabain present, confirmation, cell-based, HEK293 KCC2, thallium flux, FluoZin2, secondary assay 2 | shares compounds with KCC2 mod | 3,700 compounds, 23% hits | thallium flux FluoZin2 fluorescence; actives lie on both sides; F/F0 rise rate, 10–20 s post-thallium | normalized thallium flux at 10 µM;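 active = thallium flux slope more than 3 SD above or below the plate's solvent-only control mean, mostly below; inconclusive = the two repeat wells disagreed; inactive = no significant shift from solvent-only controls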;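 also: raw slope with 0.1% DMSO as baseline and bumetanide as block control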
HEK counter1 – thallium flux modulation in parental HEK cells, confirmation, counter-screen for KCC2 modulator project, cell-based, counterscreen 1. 3,700 compounds, 46% hits. shares compounds with KCC2 mod. AID 1716, 2009. thallium flux rate (normalised fluorescence) at 10 µM. HEK293 parental cells, thallium flux FluoZin2, ouabain; baseline-ratio fluorescence slope, 10–20 s after thallium;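 active = thallium flux rate significantly above the same plate's solvent-only control wells, beyond their mean plus 3 SD; inconclusive = the two replicate wells gave conflicting results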
KCC2 retest ouab – KCC2 inhibitors and activators, ouabain retest, confirmation, HEK-KCC2 cells | shares compounds with KCC2 mod | HEK293-KCC2, thallium flux FluoZin2 fluorescence; bidirectional: low = inhibitor, high = activator | raw Tl+ flux slope (below DMSO = inhibition, above = activation) at 10 µM | 3,700 compounds, 48% hits | AID 1717, 2009;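 active = thallium flux slope beyond 3 SD from same-plate DMSO control mean in most replicates, usually higher, sometimes lower; inconclusive = repeat tests gave conflicting results; inactive = no significant difference from controls in most replicates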;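 also: slope of initial-normalized fluorescence between seconds 10 and 20 after thallium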
HEK counter2 – native HEK Tl+ uptake effects, second counter-screen – HEK cells, counterscreen 2, counter-screen for KCC2 modulator project, confirmation; AID 1718, 2009; shares compounds with KCC2 mod; HEK293 parental, thallium flux FluoZin-2 fluorescence slope; 3,700 compounds, 33% hits; thallium flux slope at 10 µM;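 active = thallium flux slope above the same plate's solvent-control mean plus 3 SD in both duplicate wells; inconclusive = duplicate wells that disagreed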;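 also: run without ouabain in cells lacking the KCC2 cotransporter; slope of fluorescence scaled to its starting value between 10 and 20 s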
Numbers without * were called inactive.

N#CC(c1ccc(Cl)cc1)c1cccc(Cl)n1 (configuration not stated) was read as PMI act hi M6P 0.9, KCC2 mod 0.086, PMI activator 0.9, ABCB1 inh 0, ABCG2 block 1 and ROMK primary -0.0097.
For Cc1ccc(S(=O)(=O)N(C)c2nc3ccccc3[nH]c2=S)cc1 the results were KCC2 mod 89*, KCC2 secondary 0.039*, KCC2 bumet counter 0.087*, KCC2 sec2 inconclusive, HEK counter1 0.065*, KCC2 retest ouab 0.065* and HEK counter2 0.019*.
Screening S=c1[nH]nc(COc2ccc(Cl)cc2)n1Cc1ccco1 returned PMI act hi M6P 1, KCC2 mod 10*, PMI activator 1, ABCB1 inh -1, ABCG2 block -3, ROMK primary -0.12, KCC2 secondary 0.0096, KCC2 bumet counter 0.057*, KCC2 sec2 0.029, HEK counter1 0.012*, KCC2 retest ouab 0.028* and HEK counter2 inconclusive.
CCN(CC)c1ccc(C(=O)OCC(=O)N2CCN(c3ccccc3)CC2)cc1 was read as PMI act hi M6P 1, KCC2 mod -1.1, PMI activator 0.9, ABCB1 inh 4, ABCG2 block 19 and ROMK primary -0.59.
Screening CCN(CC)c1ccc2c(C)c(-c3ccc(N)cc3)c(=O)oc2c1 returned PMI act hi M6P 0.8, KCC2 mod -5.1*, PMI activator 0.8, ABCB1 inh 0, ABCG2 block 0, ROMK primary 0.17, KCC2 secondary 0.0097, KCC2 bumet counter 0.011*, KCC2 sec2 inconclusive, HEK counter1 0.0065, KCC2 retest ouab 0.016* and HEK counter2 0.01.
For Cc1nn(-c2ccccc2)c(Cl)c1/C=N/NC(=O)c1ccncc1 the results were KCC2 mod -1.
CCc1cc2c(SCC#N)ncnc2s1 was read as PMI act hi M6P 1.1, KCC2 mod 6.1*, PMI activator 1, ABCB1 inh -1, ABCG2 block 1, ROMK primary 0.49, KCC2 secondary 0.0066, KCC2 bumet counter 0.017*, KCC2 sec2 0.036, HEK counter1 0.017*, KCC2 retest ouab 0.027* and HEK counter2 0.017*.
O=C(CSc1ncnc2c1cnn2-c1ccccc1)Nc1ccccc1 was read as PMI act hi M6P 0.9, PMI activator 1, ABCB1 inh 1, ABCG2 block 5 and ROMK primary 1.3.
`COc1ccccc1N1C(=O)[C@@H]2[C@H](C1=O)[C@H](C(=O)c1ccc(OC(C)=O)cc1)N1N=CC=C[C@@H]21` gave KCC2 mod -0.67.
`O=C(CSc1ncccc1-c1nc2ccccc2[nH]1)N1CCN(c2ccccc2F)CC1` gave PMI act hi M6P 0.8, KCC2 mod -4*, PMI activator 0.9, ABCB1 inh 3, ABCG2 block 1, KCC2 secondary 0.006, KCC2 bumet counter 0.005, KCC2 sec2 0.025*, HEK counter1 0.0072, KCC2 retest ouab inconclusive and HEK counter2 0.0099.
`O=C(CCc1nnc(-c2ccc3c(c2)OCO3)o1)N1CCC(c2ccc(F)cc2)C1` (configuration not stated) gave PMI act hi M6P 1.1, KCC2 mod -4.8*, PMI activator 1, ABCB1 inh 1, ABCG2 block 2, ROMK primary -0.19, KCC2 secondary 0.0071, KCC2 bumet counter 0.0041, KCC2 sec2 0.022*, HEK counter1 0.0062*, KCC2 retest ouab 0.014* and HEK counter2 inconclusive.
Cc1ccc(C2=N/C(=C\c3c(C)nn(-c4ccccc4)c3N3CCCC3)C(=O)O2)cc1 was read as PMI act hi M6P 1, KCC2 mod 0.61, PMI activator 1.1, ABCB1 inh 2, ABCG2 block 5 and ROMK primary -0.62.
For CSc1ncc(Cl)c(C(=O)Nc2nnc(SC/C=C/c3ccccc3)s2)n1 the results were PMI act hi M6P 1.1, KCC2 mod 28*, PMI activator 1, ABCB1 inh 0, ABCG2 block 0, ROMK primary -1.2, KCC2 secondary 0.0065, KCC2 bumet counter 0.082*, KCC2 sec2 0.054*, HEK counter1 0.064*, KCC2 retest ouab 0.066* and HEK counter2 0.041*.

Compound activity (PubChem BioAssay)
